Data from article PMC8370243 (Antimicrobial Agents and Chemotherapy, 2021).
Read-outs that look alike come from different tables or passages of the source.

Assays:
SARS-CoV-2 [1] = assay type: cell-based
SARS-CoV-2 [2] = test: Short-term assay for interactions of PIs and remdesivir, Vero E6 cells; assay type: cell-based; conditions: for residual infectivity: Vero E6, treatment condition 3; for interaction with remdesivir (method of Chou and Talalay, CompuSyn): Vero E6 and A549-hACE2 data sets
Vero E6 cells = test: Concentration-response cell viability assay, Vero E6 cells; assay type: cell-based, African green monkey; conditions: noninfected
[3] = clinical phase 1 trials; cited from earlier work
SARS-CoV-2 [4] = assay type: cell-based; conditions: Vero E6 cells, 46 to 50 h
[5] = Concentration-response cell viability assay, A549-hACE2 cells; assay type: cell-based, human; conditions: human, noninfected
SARS-CoV-2 [6] = assay type: cell-based; conditions: A549-hACE2
[7] = Concentration-response cell viability assay, Huh7.5 cells; assay type: cell-based, human; conditions: human, noninfected
Summary of the method: (§1)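 Huh7.5 hepatoma cells in DMEM/10% heat-inactivated FBS with penicillin/streptomycin, plated at 9,000 cells/well. The following day, noninfected cultures received test compound dilution series (DMSO-dissolved) or DMSO alone. Incubation was 70–74 h, then CellTiter 96 Aqueous One reagent for 1–3 h at 37°C, 5% CO₂, and absorbance at 492 nm. Each concentration had 2–4 replicate wells, normalised to the mean of 12 untreated control wells on each plate.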

SARS-CoV-2 [8] = assay type: cell-based; remark: listed apart in the source
SARS-CoV-2 [9] = assay type: cell-based; conditions: Vero E6
[10] = Concentration-response cell viability assay, Vero E6 cells; assay type: cell-based, African green monkey; conditions: African green monkey, noninfected, CC50, Vero E6 cells
[11] = rats; single oral administration; cited from earlier work
SARS-CoV-2 [12] = conditions: cited from earlier work
A549-hACE2 cells = test: Concentration-response cell viability assay, A549-hACE2 cells; assay type: cell-based, human; conditions: noninfected
Huh7.5 cells = test: Concentration-response cell viability assay, Huh7.5 cells; assay type: cell-based, human; conditions: noninfected
Summary of the method: as §1

[13] = Severe acute respiratory syndrome coronavirus 2
[14] = Severe acute respiratory syndrome coronavirus 2, Huh7.5
[15] = A549-hACE2 cells, […], 46 to 50 h

CCC(CC)COC(=O)[C@H](C)N[P@](=O)(OC[C@H]1O[C@@](C#N)(c2ccc3c(N)ncnn23)[C@H](O)[C@@H]1O)Oc1ccccc1 [Remdesivir, remdesivir]
EC50 (SARS-CoV-2 [1]; [13]): 0.1 µM | residual infectivity (SARS-CoV-2 [2]; 0.6 μM remdesivir singly): 83% | residual infectivity (SARS-CoV-2 [2]; 1.7 μM remdesivir singly): 47%

Cc1cnc(C(=O)N[C@H]2CCCCC/C=C\[C@@H]3C[C@@]3(C(=O)NS(=O)(=O)C3CC3)NC(=O)[C@@H]3C[C@@H](Oc4nc5ccccc5c5ccccc45)CN3C2=O)cn1 [Paritaprevir, paritaprevir]
interaction with remdesivir (method of Chou and Talalay, CompuSyn) (SARS-CoV-2 [2]): primarily synergistic | CC50 (Vero E6 cells): 123 µM

CCCCCOc1ccc(NC(=S)NC(=O)c2cccnc2)cc1C(F)(F)F [ACH-806]
adverse finding that halted development [3]: reversible nephrotoxicity | EC50 (SARS-CoV-2 [4]): 46 µM | CC50 (Vero E6 cells): > 429 µM

CC(C)(C)NC(=O)N[C@H](C(=O)N1C[C@H]2[C@@H]([C@H]1C(=O)NC(CC1CCC1)C(=O)C(N)=O)C2(C)C)C(C)(C)C (stereo partly shown) [Boceprevir, boceprevir]
CC50 [5]: > 1210 µM | effect on viral spread (viral RNA titers) (SARS-CoV-2 [6]; 1- to 5-fold EC50 boceprevir): minor impact | effect on viral spread (viral RNA titers) (SARS-CoV-2 [6]; 1-fold EC50 PI singly): no to little effect | effect on viral spread (viral RNA titers) (SARS-CoV-2 [6]; 8-fold EC50 boceprevir, observation period 13 days): viral suppression | EC50 (SARS-CoV-2 [1]; [13]): 20 µM | CC50 [7]: 701 µM | EC50 (SARS-CoV-2 [4]): 44 µM | residual infectivity (SARS-CoV-2 [2]; 17.4 μM boceprevir singly): 79% | interaction with remdesivir (method of Chou and Talalay, CompuSyn) (SARS-CoV-2 [2]): primarily antagonistic | EC50 (SARS-CoV-2 [8]; [14]): 42 µM | viral RNA titers in supernatant (SARS-CoV-2 [9]; 3-fold EC50 boceprevir): decreased to values around the lower limit of quantification | viral suppression (immunostaining) (SARS-CoV-2 [9]; 3-fold EC50 boceprevir, […], follow-up 9 days): sustained viral suppression | viral RNA titers in supernatant (SARS-CoV-2 [9]; 5-fold EC50 boceprevir): decreased to values around the lower limit of quantification | viral suppression (immunostaining) (SARS-CoV-2 [9]; 5-fold EC50 boceprevir, […], follow-up 17 days): sustained viral suppression | CC50 [10]: > 1210 µM

COc1ccc2c(O[C@@H]3C[C@H]4C(=O)N[C@]5(C(=O)NS(=O)(=O)C6CC6)C[C@H]5/C=C\CCCCN(C)C(=O)[C@@H]4C3)cc(-c3nc(C(C)C)cs3)nc2c1C [Simeprevir, simeprevir]
CC50 [5]: 56 µM | effect on viral spread (viral RNA titers) (SARS-CoV-2 [6]; 1-fold EC50 PI singly): no to little effect | EC50 (SARS-CoV-2 [1]; [13]): 9 µM | CC50 [7]: 33 µM | residual infectivity (SARS-CoV-2 [2]; 11.1 μM simeprevir singly): 100% | EC50 (SARS-CoV-2 [8]; [14]): 14 µM | concentration in the intestine relative to plasma [11]: up to 128 fold | concentrations in other tissues relative to plasma [11]: roughly equal to plasma concentrations | CC50 [10]: 59 µM | EC50 (SARS-CoV-2 [12]; human lung cells): 1 µM

voxilaprevir
CC50 (A549-hACE2 cells): 81 µM | EC50 (SARS-CoV-2 [1]; [15]): 10 µM | EC50 (SARS-CoV-2 [4]): > 27 µM | CC50 (Vero E6 cells): 72 µM | EC50 (SARS-CoV-2 [12]; A549-hACE2 cell line): > 10 µM

CC[C@@H]1C[C@]1(NC(=O)[C@@H]1C[C@@H]2CN1C(=O)[C@H](C(C)(C)C)NC(=O)OCC(C)(C)CCCCc1cccc3c1CN(C3)C(=O)O2)C(=O)NS(=O)(=O)C1CC1 [Vaniprevir, vaniprevir]
CC50 (Vero E6 cells): 171 µM

C=C[C@@H]1C[C@]1(NC(=O)[C@@H]1C[C@@H]2CN1C(=O)[C@H](C(C)(C)C)NC(=O)O[C@@H]1C[C@H]1CCCCCc1nc3ccc(OC)cc3nc1O2)C(=O)NS(=O)(=O)C1CC1.O [Grazoprevir, grazoprevir]
CC50 (A549-hACE2 cells): 125 µM | effect on viral spread (viral RNA titers) (SARS-CoV-2 [6]; 1-fold EC50 PI singly): no to little effect | EC50 (SARS-CoV-2 [1]; [15]): 26 µM | CC50 (Huh7.5 cells): 133 µM | EC50 (SARS-CoV-2 [4]): 42 µM | interaction with remdesivir (method of Chou and Talalay, CompuSyn) (SARS-CoV-2 [2]): primarily synergistic | EC50 (SARS-CoV-2 [8]; Huh7.5 cells, […], 70 to 74 h): 20 µM | infected culture cells (SARS-CoV-2 [9]; 1-fold EC50 PI, […]): 90% | CC50 (Vero E6 cells): 239 µM

C=C[C@@H]1C[C@]1(NC(=O)[C@@H]1C[C@@H](Oc2ncc(OC)c3ccc(Cl)cc23)CN1C(=O)[C@@H](NC(=O)OC(C)(C)C)C(C)(C)C)C(=O)NS(=O)(=O)C1CC1 [Asunaprevir, asunaprevir]
CC50 [10]: 263 µM

CCCC[C@H](NC(=O)[C@@H]1[C@@H]2[C@H](CN1C(=O)[C@@H](NC(=O)NC1(CS(=O)(=O)C(C)(C)C)CCCCC1)C(C)(C)C)C2(C)C)C(=O)C(=O)NC1CC1 [Narlaprevir, narlaprevir]
EC50 (SARS-CoV-2 [4]): 37 µM | interaction with remdesivir (method of Chou and Talalay, CompuSyn) (SARS-CoV-2 [2]): primarily antagonistic | CC50 [10]: 269 µM

CC(C)(C)[C@@H]1NC(=O)O[C@@H]2CCC[C@H]2OC/C=C/C(F)(F)c2nc3ccccc3nc2O[C@@H]2C[C@@H](C(=O)N[C@]3(C(=O)NS(=O)(=O)C4(C)CC4)C[C@H]3C(F)F)N(C2)C1=O [Glecaprevir, glecaprevir]
CC50 [5]: > 268 µM | EC50 (SARS-CoV-2 [1]; [13]): > 94 µM | CC50 (Vero E6 cells): > 268 µM

CC(C)(C)OC(=O)N[C@H]1CCCCC/C=C\[C@@H]2C[C@@]2(C(=O)NS(=O)(=O)C2CC2)NC(=O)[C@@H]2C[C@@H](OC(=O)N3Cc4cccc(F)c4C3)CN2C1=O [Danoprevir, danoprevir]
CC50 (Vero E6 cells): > 243 µM

COc1ccc2c(O[C@@H]3C[C@H]4C(=O)N[C@]5(C(=O)NS(=O)(=O)C6CC6)C[C@H]5/C=C\CCCCC[C@H](CC(=O)N5CCCC(F)(F)C5)C(=O)N4C3)cc(-c3nc(C(C)C)cs3)nc2c1C [Deldeprevir, deldeprevir]
CC50 [10]: 56 µM

CCC[C@H](NC(=O)[C@@H]1[C@H]2CCC[C@H]2CN1C(=O)[C@@H](NC(=O)[C@@H](NC(=O)c1cnccn1)C1CCCCC1)C(C)(C)C)C(=O)C(=O)NC1CC1 [Telaprevir, telaprevir]
CC50 [10]: > 432 µM
